Experimental data pooled from the literature.
Target: Activin receptor type-1 (ACVR1, Homo sapiens, UniProt Q04771)
Residues used in one study (Q04771 1-509): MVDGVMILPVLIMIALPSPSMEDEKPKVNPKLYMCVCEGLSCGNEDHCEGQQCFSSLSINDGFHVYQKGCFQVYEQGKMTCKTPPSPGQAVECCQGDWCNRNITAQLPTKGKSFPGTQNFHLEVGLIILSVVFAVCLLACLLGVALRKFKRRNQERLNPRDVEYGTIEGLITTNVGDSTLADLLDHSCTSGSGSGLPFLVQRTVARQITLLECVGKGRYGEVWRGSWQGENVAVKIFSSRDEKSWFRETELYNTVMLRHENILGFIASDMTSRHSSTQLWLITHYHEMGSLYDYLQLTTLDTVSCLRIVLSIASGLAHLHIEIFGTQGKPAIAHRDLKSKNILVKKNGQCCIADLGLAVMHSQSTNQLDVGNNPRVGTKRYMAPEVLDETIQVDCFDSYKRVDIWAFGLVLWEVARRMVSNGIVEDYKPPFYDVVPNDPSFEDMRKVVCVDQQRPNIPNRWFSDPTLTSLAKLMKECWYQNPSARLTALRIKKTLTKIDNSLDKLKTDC

Structure (SMILES)	assay	setting	quantity	result
CC1=C(C#N)C(c2ccc3c(c2)c(NC(=O)c2ccccc2C)nn3C)C(C#N)=C(C)N1	cell-free assay, competition with immobilised ligand	1 µM	remaining binding	99%
Cn1c2c(c3ccc(Cl)c(Cl)c31)C(C#N)C1(CCCC1)NC2=O (centres unmarked)	thermal stability, DSF	10 µM	ΔTm	-0.2 °C
Cc1c(NC(=O)c2cc(C(N)=O)nc3cc(F)ccc23)c(C(F)(F)F)nn1Cc1ccc(C#N)cc1	cell-free assay, competition with immobilised ligand	1 µM	remaining binding	87%
CC(C)(O)[C@H]1CC[C@H](Nc2ccc3ncc(-c4cccc(C(F)(F)F)c4)n3n2)CC1	enzyme activity, inhibitor	1 µM	remaining activity	28.2%
Nc1ncnc2occ(-c3ccc(NC(=O)Nc4cc(C(F)(F)F)ccc4F)cc3)c12	cell-free assay	20 µM	remaining signal	72%
COc1cc2c(N3CCN(C(=O)Nc4ccc(OC(C)C)cc4)CC3)ncnc2cc1OCCCN1CCCCC1	cell-free assay	0.5 µM	remaining signal	145%
CN1CCN(c2cnc3c(C4CCN(C(=O)c5ccc(OC(F)(F)F)cc5N)CC4)ncnc3c2)CC1	cell-free assay, competition with immobilised ligand	1 µM	remaining binding	100%
CCOc1cc(-c2nncn2C)ccc1Nc1ncc2cc(C)nc(NCC(C)(C)C)c2n1	cell-free assay, TR-FRET	1 µM	inhibition	≤ 15%
N#CCCc1ccc2c(c1)-c1[nH]c3ccc([N+](=O)[O-])cc3c1CC(=O)N2	cell-free assay	0.5 µM	remaining signal	58.8%
CC(=O)C1=C(C)N(c2cccc(C(F)(F)F)c2)C(=O)N[C@@H]1c1ccc(C#N)nc1	cell-free assay, competition with immobilised ligand	1 µM	remaining binding	74.5%
O=C(Nc1cnn(-c2csc(C(=O)NC3COC3)c2)c1)Nc1c(F)cccc1Cl	enzyme activity, inhibitor	5 µM	remaining activity	95.7%
Cc1ccc(NC(=O)c2ccc(C)c(C(F)(F)F)c2)cc1C#Cc1nn(C2CCC(O)CC2)c2ncnc(N)c12 (centres unmarked)	cell-free assay	10 µM	remaining signal	77%
Cn1c2c(c3ccc(Cl)c(Cl)c31)C(C#N)C1(CCNCC1)NC2=O (racemic)	thermal stability, DSF	10 µM	ΔTm	-0.1 °C
CC(C)(C)c1nc(-c2cccc(NS(=O)(=O)c3c(F)cccc3F)c2F)c(-c2ccnc(N)n2)s1	enzyme activity, inhibitor, radiometric	1 µM	remaining activity	47%
N#CC1c2c([nH]c3c(Cl)c(Cl)ccc23)C(=O)NC12CCCCC2 (racemic)	thermal stability, DSF	10 µM	ΔTm	0.1 °C
COc1cc(-c2cn(C3CCc4ccccc4N(CC(F)(F)F)C3=O)nn2)ccc1-n1ccc(C)n1 (centres unmarked)	cell-free assay, competition with immobilised ligand	1 µM	remaining binding	100%
Cn1c2c(Cl)c(Cl)ccc2c2cn[nH]c(=O)c21	thermal stability, DSF	10 µM	ΔTm	3.3 °C
Oc1cccc(-c2nc(N3CCOCC3)c3oc4ncccc4c3n2)c1	cell-free assay	0.5 µM	remaining signal	105%
Cn1c2c(Cl)c(Cl)ccc2c2cc(N)[nH]c(=O)c21	thermal stability, DSF	10 µM	ΔTm	3.2 °C
Cn1cc(Cl)c2c(Oc3c(F)cc(Nc4cc(Cl)nc(N)n4)cc3F)ccnc21	cell-free assay, competition with immobilised ligand	0.1 µM	remaining binding	85%
